The record followed here is ChEMBL document CHEMBL3351653, “One-pot heterogeneous synthesis of Δ(3)-tetrahydrocannabinol analogues and xanthenes showing differential binding to CB(1) and CB(2) receptors” (Eur J Med Chem, 2014).

The target of one assay is Cannabinoid receptor 1 (Homo sapiens, UniProt P21554). Put plainly: Displacement of [3H]CP55940 from human cannabinoid CB1 receptor expressed in CHO-K1 cells by liquid scintillation counting. In kind it is cell-based. (In a radioligand displacement assay an active substance lowers the binding of a labelled ligand.)
Chain of Cannabinoid receptor 1 (P21554 whole entry): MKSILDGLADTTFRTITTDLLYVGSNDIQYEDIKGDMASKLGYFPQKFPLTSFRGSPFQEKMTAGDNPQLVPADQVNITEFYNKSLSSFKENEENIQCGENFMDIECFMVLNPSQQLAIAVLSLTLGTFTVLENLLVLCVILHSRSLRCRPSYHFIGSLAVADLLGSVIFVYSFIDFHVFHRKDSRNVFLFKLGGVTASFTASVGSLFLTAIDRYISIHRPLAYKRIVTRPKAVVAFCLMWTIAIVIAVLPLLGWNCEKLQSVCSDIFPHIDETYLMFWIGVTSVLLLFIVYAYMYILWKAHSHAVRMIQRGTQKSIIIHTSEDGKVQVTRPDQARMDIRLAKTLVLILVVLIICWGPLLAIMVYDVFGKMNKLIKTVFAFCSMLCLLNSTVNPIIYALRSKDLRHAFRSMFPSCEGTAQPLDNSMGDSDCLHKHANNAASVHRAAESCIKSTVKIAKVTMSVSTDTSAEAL
Assay [1] deals with T1, Cannabinoid receptor 2 (Homo sapiens, UniProt P34972). As to the kind of experiment: Displacement of [3H]CP55940 from human cannabinoid CB2 receptor expressed in CHO-K1 cells by liquid scintillation counting. It is filed as cell-based.
T1 sequence (P34972 whole entry): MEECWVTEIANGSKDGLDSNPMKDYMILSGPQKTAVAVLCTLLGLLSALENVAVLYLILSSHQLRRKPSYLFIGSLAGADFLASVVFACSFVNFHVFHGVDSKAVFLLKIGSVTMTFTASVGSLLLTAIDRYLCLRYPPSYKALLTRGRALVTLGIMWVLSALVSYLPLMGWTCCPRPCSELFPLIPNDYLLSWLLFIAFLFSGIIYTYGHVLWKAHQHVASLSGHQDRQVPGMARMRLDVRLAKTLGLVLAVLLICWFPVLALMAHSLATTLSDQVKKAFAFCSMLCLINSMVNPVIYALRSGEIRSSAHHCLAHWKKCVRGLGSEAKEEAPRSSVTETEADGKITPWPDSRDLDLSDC
The target in assay [2] is T1, Cannabinoid receptor 2. As to the kind of experiment: Partial agonist activity at human cannabinoid CB2 receptor expressed in CHO-K1 cells assessed as [S35]GTPgammaS binding by scintillation counting relative to vehicle treated control. In kind it is functional, cell-based. The method in brief: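 CB2 membranes held on ice with […] and 0.1 nM [35S]-GTPγS in buffer with 0.5% fatty-acid-free BSA. Reaction started by adding compound, vehicle or CP55940. GF/B filtration, washing in ice-cold 50 mM Tris-HCl pH 7.4 with 0.1% BSA, then scintillation counting. Specific binding is signal minus the excess-GTPγS residual. Results given as % of vehicle control. Three independent experiments in triplicate.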
A general note: Binding of GTPγS marks nucleotide exchange on a G protein.

For assay [3], the target named is T1, Cannabinoid receptor 2. As to the kind of experiment: Partial agonist activity at human cannabinoid CB2 receptor expressed in CHO-K1 cells assessed as [S35]GTPgammaS binding by scintillation counting. It is filed as functional, cell-based. The method in brief:
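CB2 membranes held on ice with […] and 0.1 nM [35S]-GTPγS in buffer with 0.5% fatty-acid-free BSA. GF/B filtration, washing in ice-cold 50 mM Tris-HCl pH 7.4 with 0.1% BSA, then scintillation counting. Specific binding is signal minus the excess-GTPγS residual. Three independent experiments in triplicate.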

`Cc1cc(O)c2c(c1)OC1=C(CC[C@@H](C)C1)C2(C)C`: the Ki on Cannabinoid receptor 1 and on Cannabinoid receptor 2 [1] was more than 10000 nM throughout.
In the case of `Cc1cc(O)c2c(c1)OC(C)(C)C1=C2C[C@H](C)CC1`, the Ki was 1000 nM at Cannabinoid receptor 1 and 660 nM at Cannabinoid receptor 2 [1].
Regarding `CCCCCc1cc(O)c2c(c1)OC(C)(C)C1=C2C[C@H](C)CC1`, the maximal effect (Emax) at Cannabinoid receptor 2 [2] turned out to be 133%.
In the case of `CCc1cc2c(cc1O)OC(C)(C)C1=C2C[C@H](C)CC1`, the Ki on Cannabinoid receptor 1 and on Cannabinoid receptor 2 [1] was more than 10000 nM throughout.
As to `C[C@@H]1CCC2=C(C1)c1ccc(O)cc1OC2(C)C`, the Ki at Cannabinoid receptor 1 and on Cannabinoid receptor 2 [1] was more than 10000 nM each time.
In the case of `CCCCCc1cc(O)c2c(c1)OC(C)(C)C1=C2C[C@@H](C)CC1`, the Emax on Cannabinoid receptor 2 [2] stood at 146%.
`CCCCCc1cc(O)c2c(c1)OC1=C(CC[C@H](C)C1)C2(C)C`: the EC50 at Cannabinoid receptor 2 [3] stood at 820 nM. The Ki on Cannabinoid receptor 1 is 2100 nM; at Cannabinoid receptor 2 [1], 180 nM. Moreover, the maximal response (Emax) at Cannabinoid receptor 2 [2] is 167%.
Take `Cc1c(O)ccc2c1OC(C)(C)C1=C2C[C@H](C)CC1`: the Ki on Cannabinoid receptor 1 and on Cannabinoid receptor 2 [1] was more than 10000 nM each time.
In the case of `CCc1cc2c(cc1O)OC1=C(CC[C@@H](C)C1)C2(C)C`, the Ki is more than 10000 nM on Cannabinoid receptor 1 and 510 nM on Cannabinoid receptor 2 [1].
With `C[C@@H]1CCC2=C(C1)Oc1cc(O)ccc1C2(C)C`, the Ki at Cannabinoid receptor 1 is more than 10000 nM; at Cannabinoid receptor 2 [1], 4200 nM.
With `CCCCCc1cc(O)c2c(c1)OC1=C(CC[C@@H](C)C1)C2(C)C`, at Cannabinoid receptor 2 [3], the EC50 was found to be 930 nM. The Ki on Cannabinoid receptor 1 stood at 1100 nM; on Cannabinoid receptor 2 [1], 470 nM. In addition, the maximal effect (Emax) at Cannabinoid receptor 2 [2] came to 152%.
For `Cc1c(O)ccc2c1OC1=C(CC[C@@H](C)C1)C2(C)C`, the Ki on Cannabinoid receptor 1 was more than 10000 nM; at Cannabinoid receptor 2 [1] it was 1000 nM.

As a reminder, the Ki is a dissociation constant, usually derived from enzyme kinetics or from competition with a known ligand. The low end stands for a stronger hold on the target, the high end for a looser hold on the target. In general, Emax refers to the maximal effect, on the per cent scale that the assay sets. In general, EC50 refers to the concentration giving half of the maximal effect.
